Screening results (PubChem)
Shown are actives, neighbours in structure and some others; about 1.3% of the full set was active somewhere.
G6PDH CS: counter-screen for G6PDH assay hits: L. mesenteroides G6PDH inhibition | Purified L. mesenteroides G6PDH, diaphorase/resazurin coupled fluorescence, 45 min | inhibition, % at 5 µM | 200,000 tested, 0.12% active | AID 1020; in the data active = inhibition above about 50%
PfGluPho inh: PfG6PD (Plasmodium falciparum) enzyme inhibition. PfGluPho enzyme, NADPH resazurin-diaphorase fluorescence. inhibition, % at 20 µM. 350,000 tested, 0.78% active;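 active = inhibition reaching at least a set limit at 20 µM in the primary screen, cut at about 59% in these data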;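 note: 0% = DMSO wells with substrate and 100% = DMSO wells lacking glucose-6-phosphate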
HKDC1 inhibitor: HKDC1 (human) hexokinase inhibition | inhibition, % at 20 µM | 340,000 tested, 0.16% active | recombinant HKDC1, G6PDH/diaphorase resazurin coupled fluorescence;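 active = inhibition above about 35% when tested at 20 µM, limit read from the data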;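 note: plate controls were DMSO wells with enzyme for no effect and DMSO wells lacking enzyme for full effect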
Target sequence (Q2TB90 whole entry, looked up): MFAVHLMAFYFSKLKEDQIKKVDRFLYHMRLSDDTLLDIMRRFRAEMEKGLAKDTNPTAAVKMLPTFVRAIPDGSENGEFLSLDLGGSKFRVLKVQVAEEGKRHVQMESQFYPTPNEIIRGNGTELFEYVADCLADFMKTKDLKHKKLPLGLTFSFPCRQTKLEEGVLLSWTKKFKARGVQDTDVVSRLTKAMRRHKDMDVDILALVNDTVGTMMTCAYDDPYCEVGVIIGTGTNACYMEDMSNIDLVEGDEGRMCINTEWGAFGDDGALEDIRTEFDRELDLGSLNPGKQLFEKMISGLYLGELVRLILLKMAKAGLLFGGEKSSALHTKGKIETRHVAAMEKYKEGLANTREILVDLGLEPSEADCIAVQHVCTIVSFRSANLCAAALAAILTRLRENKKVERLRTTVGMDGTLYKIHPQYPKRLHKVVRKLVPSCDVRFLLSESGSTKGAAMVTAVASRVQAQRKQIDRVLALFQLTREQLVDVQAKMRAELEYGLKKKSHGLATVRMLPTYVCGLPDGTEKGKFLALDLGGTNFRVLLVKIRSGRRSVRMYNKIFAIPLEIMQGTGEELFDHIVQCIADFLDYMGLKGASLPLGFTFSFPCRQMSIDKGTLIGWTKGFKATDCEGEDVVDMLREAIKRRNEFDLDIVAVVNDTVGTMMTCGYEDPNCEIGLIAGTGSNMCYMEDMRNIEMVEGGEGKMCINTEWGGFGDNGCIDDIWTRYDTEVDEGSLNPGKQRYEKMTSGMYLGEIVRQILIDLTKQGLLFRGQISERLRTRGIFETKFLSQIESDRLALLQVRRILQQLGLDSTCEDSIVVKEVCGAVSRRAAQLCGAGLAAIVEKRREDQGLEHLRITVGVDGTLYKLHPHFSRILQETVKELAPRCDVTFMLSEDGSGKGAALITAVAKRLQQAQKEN
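Test system: recombinant HKDC1 (HK5) hexokinase enzyme, produced in-house / Doses: 20 µM test compound, 1% DMSO / Timing: 90 min, room temperature / Detection: G6PDH/diaphorase-coupled fluorescence, 1 mM NADP, 100 µM resazurin, 525/613 nm / Control set: DMSO wells with and without enzyme mix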
TbHK1 inh: blocks Trypanosoma brucei hexokinase 1 activity. 220,000 tested, 0.11% active. inhibition, % at 10 µM. recombinant TbHK1, G6PDH-coupled NADH A340. AID 1430;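 active = inhibition of 50% or more in the single-dose primary screen; inactive = inhibition below 50%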
Diaph act CS: diaphorase activation or chemical reduction counter-screen. Diaphorase/resazurin coupled assay, resorufin fluorescence, 16 min; stronger effect = higher value; 1 = vehicle wells, 0 = NADH-free wells. activation factor at 20 µM. 190,000 tested, 0.005% active. AID 1229;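 active = diaphorase activity raised at least twofold by the compound at 20 µM; inactive = activation factor below 2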
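Material: Purified diaphorase enzyme from Clostridium kluyveri | Buffer or medium: 50 mM HEPES pH 7.4 with 4.542 mM MgCl2, 0.005% Tween 20 | Times: 16 min enzyme reaction, ambient temperature | Signal: Red resorufin fluorescence at 544/590 nm excitation/emission | Measure: Increased resorufin signal from activators or reducing compounds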
Diaph inh CS: diaphorase inhibition or chemical oxidation counter-screen; 190,000 tested, 0.69% active; diaphorase resazurin-to-resorufin fluorescence, NADH, 16 min; bacterial (C. kluyveri) enzyme, not human; inhibition, % at 20 µM;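 active = primary screen inhibition at 20 µM above a set limit, cut at about 50% in these data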;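 note: plate controls were DMSO with full reaction for no effect and wells lacking NADH for full effect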
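controls = No-NADH positive control and DMSO neutral control | system = Clostridium kluyveri diaphorase enzyme | timing = reaction incubation of 16 min at room temperature | signal = resorufin fluorescence 544/590 nm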
HKDC1 act conf2: confirmation of human HKDC1 activators; shares compounds with HKDC1 inhibitor; 740 tested, 14% active; AID 504708; recombinant HKDC1, G6PDH/diaphorase resazurin fluorescence; stronger effect = lower value; inhibition, % at 20 µM;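 active = inhibition at or below a set negative limit, negative inhibition meaning the enzyme was activated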
PfG6PD confirm: confirmation of Plasmodium falciparum G6PD inhibitors; inhibition, % at 20 µM; 2,400 tested, 34% active; shares compounds with PfGluPho inh; recombinant PfGluPho, NADPH-diaphorase-resazurin fluorescence;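 active = inhibition of at least 50% at 20 µM in any single replicate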;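 note: 0% = DMSO with substrate and 100% = DMSO lacking glucose-6-phosphate substrate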
Diaph ctr 10uM: inhibits diaphorase or oxidizes, flagging false PfG6PD hits. shares compounds with PfGluPho inh. diaphorase-coupled resazurin reduction, fluorescence, NADPH 10 uM. inhibition, % at 20 µM. 820 tested, 39% active;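 active = average inhibition reaching 50% or more with the compound at 20 µM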;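 note: resorufin red fluorescence formed as diaphorase reduces resazurin using NADPH; 0% = DMSO with enzyme and 100% = DMSO without enzyme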
Diaphorase 30uM: counter-screen for P. falciparum G6PD inhibitors: diaphorase inhibitors, oxidizers; shares compounds with PfGluPho inh; Diaphorase/resazurin coupled assay, resorufin fluorescence, 30 uM NADPH; inhibition, % at 20 µM; 820 tested, 29% active; AID 504863;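 active = inhibition averaging 50% or more, tested at 20 µM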;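 note: 0% = DMSO with enzyme and 100% = DMSO wells lacking diaphorase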
The depositor's hits bear a star; . = no result given; ! = not confirmed by another sample.

SMILES	G6PDH CS	PfGluPho inh	HKDC1 inhibitor	TbHK1 inh	Diaph act CS	Diaph inh CS	HKDC1 act conf2	PfG6PD confirm	Diaph ctr 10uM	Diaphorase 30uM
CCN(CC)c1ccc(NC(=O)c2ccccc2Br)cc1S(=O)(=O)Nc1ccccc1OC	-2	86*	-43	8	0.8	24	-28	64*	-21	-19
C/C(=N\NC(=O)c1cc(C2CC2)nc2ccccc12)c1ccc(O)cc1O	.	-20	-44	.	.	.	-6	.	.	.
COC(=O)CCC(=O)OC1(C)C(=O)C2=CN(CC3CC3)C(c3ccc(OC)cc3)=CC2=C(Br)C1=O (stereo not given)	.	76*	37*	-32	.	.	-8	44	.	.
CCOc1ccc(S(=O)(=O)Nc2cc(SCC(=O)O)c(O)c3ccccc23)cc1	.	104*	60*	.	.	.	31	97*	46	32
CN1CCN(C2=C(Cl)C(=O)c3ccccc3C2=O)CC1	.	107*	44*	.	.	.	33	75*	74*	77*
COc1cc(S(=O)(=O)Nc2ccc3nc(C)sc3c2)ccc1NC(C)=O	.	8	3	.	.	.	.	.	.	.
C=CCOc1ccc(C(c2c(C(=O)O)[nH]c3ccccc23)c2c(C(=O)O)[nH]c3ccccc23)cc1	.	-34	14	.	.	.	.	.	.	.
C[C@@H]1ON(C)[C@H]2C[C@H]3c4[nH]c5ccc(-c6ccc7c(c6)OCO7)cc5c4CCN3C(=O)[C@@H]12	.	76*	.	.	.	.	.	44	.	.
O=C(NC1=C(NC2CCS(=O)(=O)C2)C(=O)c2ccccc2C1=O)c1ccccc1 (stereo not given)	51*	104*	53*	-2	0.3	72*	69	95*	98*	90*
COc1ccc(S(=O)(=O)NCC2CCCO2)c(Cl)c1Cl (stereo not given)	.	-9	0	.	.	.	.	.	.	.
CC(C)CN1C=C2C(=O)C(C)(OC(=O)C3CCCC3)C(=O)C=C2C=C1c1ccsc1 (stereo not given)	.	44	21	-26	.	.	.	.	.	.
COc1ccc(NS(=O)(=O)c2cc3c4c(c2)C(C)C(=O)N4CCC3)cc1 (stereo not given)	.	7	-1	.	.	.	.	.	.	.
COC1=CC(=O)c2c(ccc3ncnc(N)c23)C1=O	.	127*	87*	.	.	.	88	108*	99*	100*
O=C(NCc1ccc(F)cc1)C(c1ccccc1)c1ccccc1	.	0	-4	.	.	.	.	.	.	.
CNS(=O)(=O)c1cccc(C(=O)OCC(=O)Nc2ccc(OC)cc2[N+](=O)[O-])c1	4	10	-7	-1	0.9	11	.	.	.	.
Brc1cccc(Nc2nc(-c3cccnc3)cs2)c1	.	60*	-1	.	.	.	.	-14	.	.
CCCCCCn1c(SCC(C)C)nc2c1c(=O)[nH]c(=O)n2C	11	-6	-4	-1	0.9	7	.	.	.	.
Cc1c(Br)c([N+](=O)[O-])nn1C(C)C(=O)Nc1c(C)n(C)n(-c2ccccc2)c1=O (stereo not given)	6	-13	-13	1	0.9	11	.	.	.	.
COc1ccc(S(=O)(=O)N2CCN(C(=O)c3cc4c(s3)CCC4)CC2)cc1	.	18	34	.	.	.	-23	.	.	.
COc1cc(/C=C2\SC(c3ccc(C)cc3)=NC2=O)ccc1O	-70	64*	33	-22	0.6	36	32	54*	2	-4
COc1ccc(-c2csc(Nc3ccc(S(N)(=O)=O)cc3)n2)cc1	-1	48	-42	-23	0.7	28	-25	.	.	.
C=CC(=O)N1C/C(=C/c2ccc(Cl)cc2)C(=O)/C(=C\c2ccc(Cl)cc2)C1	.	76*	45*	.	.	.	10	26	.	.
Cc1cc(C)c2c(=O)n(CC(=O)Nc3cccc(F)c3)sc2n1	.	110*	-7	21	.	.	.	94*	-3	0
